Screening results (PubChem)
Most compounds without a hit are left out; they make up all but 3.1% or so of the library.
MEKK2mut PB1 HTS = signal of MEK5 binding to mutant human MEKK2 PB1 domain; bead flow cytometry, Alexa488-MEK5 binding to MEKK2 mutant; 290,000 compounds, 0.35% hits; AID 1530; percent response, % at 10 µM; in the data active = percent response above about 24%, passing the limit was not always enough
Apaf1 inhib = blocks human Apaf-1 apoptosome activity; reconstituted apoptosome caspase-3 activity, DEVD-Rh110 fluorescence; inhibition, % at 20 µM; 330,000 compounds, 0.71% hits; active = inhibition of at least 40% at 20 µM;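 note: plate controls were DMSO wells for no effect and DEVD-CHO caspase inhibitor wells for full effect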
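Material: cell-free apoptosome with Apaf-1, procaspase-3 and caspase-9; Buffer or medium: Hepes pH 7.5 with detergent and BSA; Reagent: cytochrome c trigger plus (Z-DEVD)2-Rh110 caspase-3 substrate; Times: compound with Apaf-1, dATP, procaspase-3 30 min, then 50 min reaction, room temperature; Technique: Rh110 fluorescence intensity.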
PREPL inh = human PREPL enzyme inhibition. Q4J6C6. recombinant PREPL, fluorescence polarization activity-based probe. inhibition, % at 5.96 µM. 320,000 compounds, 0.68% hits. AID 2751; in the data active = inhibition above about 43%;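 note: 0% = enzyme with DMSO and 100% = wells lacking enzyme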
Target sequence (Q4J6C6 whole entry, looked up): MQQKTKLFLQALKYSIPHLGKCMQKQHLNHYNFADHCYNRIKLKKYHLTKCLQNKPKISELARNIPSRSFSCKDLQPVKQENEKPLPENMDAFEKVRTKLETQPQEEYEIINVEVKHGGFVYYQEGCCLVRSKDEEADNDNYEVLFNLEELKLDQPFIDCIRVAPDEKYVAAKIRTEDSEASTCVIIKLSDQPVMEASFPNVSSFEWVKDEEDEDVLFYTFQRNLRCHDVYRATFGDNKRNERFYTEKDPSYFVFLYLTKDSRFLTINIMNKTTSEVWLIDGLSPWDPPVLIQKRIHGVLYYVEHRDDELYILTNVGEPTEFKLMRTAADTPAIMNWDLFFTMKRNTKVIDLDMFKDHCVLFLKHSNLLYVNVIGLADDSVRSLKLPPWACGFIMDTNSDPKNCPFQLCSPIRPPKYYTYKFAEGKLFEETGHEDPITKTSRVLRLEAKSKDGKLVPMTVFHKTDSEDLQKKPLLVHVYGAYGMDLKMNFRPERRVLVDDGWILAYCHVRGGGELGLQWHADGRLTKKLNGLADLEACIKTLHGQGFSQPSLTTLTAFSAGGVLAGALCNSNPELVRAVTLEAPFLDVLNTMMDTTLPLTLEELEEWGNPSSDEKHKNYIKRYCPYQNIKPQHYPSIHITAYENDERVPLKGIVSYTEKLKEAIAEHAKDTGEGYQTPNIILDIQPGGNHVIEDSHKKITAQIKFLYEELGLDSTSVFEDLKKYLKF
UBC13 polyUb = human UBC13 polyubiquitination inhibition; P61088; UBC13 polyubiquitin chain formation, TR-FRET; inhibition, % at 20 µM; 330,000 compounds, 0.47% hits; AID 485273; in the data active = inhibition above about 45%, passing the limit was not always enough; inconclusive = no clear call, values can overlap the other calls
MEKK3 PB1 HTS = MEKK3-MEK5 PB1 interaction, increase or decrease. Q99759. bead-based flow cytometry, Alexa488-MEK5 binding to MEKK3; actives lie on both sides; 0 = blocked by unlabeled MEK5, 100 = vehicle. binding response (% of control), % at 10 µM. 290,000 compounds, 1.4% hits. AID 1529;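 active = binding response more than 3 SD above or below the average of its plate-row segment, actives on both sides; inconclusive = wells at one plate position flagged as instrument error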;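 note: Alexa488 bead fluorescence after subtracting the streptavidin-only scavenger bead signal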
MEKK2wt PB1 HTS = raises or lowers MEK5 binding to wildtype human MEKK2 PB1 domain; bead flow cytometry, Alexa488-MEK5 binding to MEKK2 WT; actives lie on both sides; 290,000 compounds, 1.1% hits; binding response (% of control), % at 10 µM; AID 1531; in the data active = binding response below about 67% or above about 130%; inconclusive = no clear call, values can overlap the other calls; inactive = in between
MEKK2wt confirm = raises or lowers MEK5 binding to wildtype human MEKK2, retest; shares compounds with MEKK3 PB1 HTS; bead flow cytometry, Alexa488-MEK5 binding to MEKK2 WT; actives lie on both sides; binding response (% of control), % at 10 µM; 5,900 compounds, 2.4% hits; AID 1892; in the data active = binding response below about 16% or above about 210%; inactive = in between
MEKK2mut confirm = signal of MEK5 binding to mutant human MEKK2, retest. bead flow cytometry, Alexa488-MEK5 binding to MEKK2 mutant. 5,900 compounds, 2% hits. percent response, % at 10 µM. shares compounds with MEKK3 PB1 HTS; in the data active = percent response mostly above about 71%, no sharp cut-off; inactive = mostly below about 38%;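 note: higher means compound restores mutant binding toward wildtype level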
MEKK3-MEK5 inh = confirmation of inhibitors of MEK5 binding to human MEKK3. AID 1894. shares compounds with MEKK3 PB1 HTS. binding response (% of control), % at 10 µM. 5,900 compounds, 1.8% hits. bead flow cytometry, Alexa488-MEK5 binding to MEKK3; hits give low values;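 active = binding response below 72% of control, or above a set upper limit, though filed actives all read lower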;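 note: 100% = DMSO only wells and 0% = binding blocked by excess unlabeled MEK5; lower values mean stronger disruption of MEK5 binding to MEKK3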
Casp3 counter = inhibits human caspase-3 in UBC13 counter-screen; shares compounds with UBC13 polyUb; Recombinant caspase-3, Caspase-Glo 3/7 luminescence, 60 min; inhibition, % at 20 µM; 1,400 compounds, 4% hits; AID 488856;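 active = mean inhibition across replicates above about 26%, limit read from the data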;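 note: plate controls were DMSO with caspase-3 for no effect and DMSO wells lacking enzyme for full effect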
UBC13 confirm = confirmation of human UBC13 polyubiquitin inhibitors; shares compounds with UBC13 polyUb; UBC13 polyubiquitination, TR-FRET, biochemical; inhibition, % at 10 µM; 1,400 compounds, 68% hits; AID 488859; in the data active = inhibition above about 45%; inconclusive = no clear call, values can overlap the other calls
* = called active by the depositor; [ ] = another dose, or the depositor's remark.

What do the screens show for `COc1cccc(NC(=S)N2CCN(S(=O)(=O)c3ccccc3)CC2)c1`?
MEKK2mut PB1 HTS: 2.0; Apaf1 inhib: 2.0; UBC13 polyUb: 4.1; MEKK3 PB1 HTS: 104.0; MEKK2wt PB1 HTS: 100.0

Results for C[C@@H](O)C1NC(=O)[C@H](CCCCN)NC(=O)c2cc([N+](=O)[O-])cc(F)c2NCCCC[C@@H](C(N)=O)NC1=O (some centres undefined) ?
MEKK2mut PB1 HTS: 14.0; Apaf1 inhib: -6.0; PREPL inh: 20.1; UBC13 polyUb: 95.8*; MEKK3 PB1 HTS: 108.0; MEKK2wt PB1 HTS: 141.0*; MEKK2wt confirm: 143.0; MEKK2mut confirm: 22.0; MEKK3-MEK5 inh: 102.0; Casp3 counter: -0.4; UBC13 confirm: 100.9*

What do the screens show for `Cc1ccc(C)c(N2CCN(CCCNC(=O)Cn3cccc3C(=O)c3ccccc3C)CC2)c1`?
MEKK2mut PB1 HTS: -2.0; Apaf1 inhib: 33.0; PREPL inh: 14.9; UBC13 polyUb: 43.2; MEKK3 PB1 HTS: 98.0; MEKK2wt PB1 HTS: 130.0

Results for CNC[C@@H](Cc1ccccc1)NC[C@@H](CC1CCCCC1)NCCCc1ccccc1 ?
MEKK2mut PB1 HTS: 44.0*; Apaf1 inhib: 23.5; PREPL inh: 13.8; UBC13 polyUb: 93.4*; MEKK3 PB1 HTS: 115.0; MEKK2wt PB1 HTS: 244.0*; MEKK2wt confirm: 163.0; MEKK2mut confirm: 37.0; MEKK3-MEK5 inh: 99.0; Casp3 counter: -2.0; UBC13 confirm: 75.8*

Results for O=C1CC(N2CCN(S(=O)(=O)c3ccccc3F)CC2)C(=O)N1c1ccc(F)cc1F (centres undefined) ?
Apaf1 inhib: -3.8; PREPL inh: 9.6; UBC13 polyUb: 3.3

How did CC(=NNC(=O)CCC(=O)Nc1ccccc1Cl)c1ccco1 do in these assays?
Apaf1 inhib: -1.5; PREPL inh: -3.6; UBC13 polyUb: -3.6

How did CCOC(=O)C1CCN(S(=O)(=O)c2ccc(C)c(C)c2)CC1 do in these assays?
MEKK2mut PB1 HTS: -13.0; Apaf1 inhib: -1.5; PREPL inh: 2.5; UBC13 polyUb: 5.2; MEKK3 PB1 HTS: 100.0; MEKK2wt PB1 HTS: 89.0

Results for CNC[C@@H](CC1CCCCC1)NC[C@H](CC(C)C)NCCc1cccc(C(F)(F)F)c1 ?
MEKK2mut PB1 HTS: 33.0*; Apaf1 inhib: 28.6; PREPL inh: 9.6; UBC13 polyUb: 92.1*; MEKK3 PB1 HTS: 109.0; MEKK2wt PB1 HTS: 234.0*; MEKK2wt confirm: 159.0; MEKK2mut confirm: 36.0; MEKK3-MEK5 inh: 107.0; Casp3 counter: -1.2; UBC13 confirm: 80.2*

How did CCOC(=O)c1sc2ncc([N+](=O)[O-])cc2c1N do in these assays?
MEKK2mut PB1 HTS: 11.0; Apaf1 inhib: -5.4; PREPL inh: 14.1; UBC13 polyUb: -37.8; MEKK3 PB1 HTS: 107.0; MEKK2wt PB1 HTS: 100.0

How did COc1cc(-c2nc(C(=O)NC3CCN(Cc4ccccc4)CC3)cc3c2[nH]c2ccccc23)cc(OC)c1OC do in these assays?
MEKK2mut PB1 HTS: 21.0; Apaf1 inhib: 40.9*; PREPL inh: 1.6; UBC13 polyUb: 55.8*; MEKK3 PB1 HTS: 105.0; MEKK2wt PB1 HTS: 147.0*; MEKK2wt confirm: 170.0; MEKK2mut confirm: 47.0; MEKK3-MEK5 inh: 107.0; Casp3 counter: -1.0; UBC13 confirm: 48.9*

Results for COc1ccc(C[C@@H]2CN3C(=NC[C@@H]3Cc3ccc(O)cc3)N2C[C@H](C)NC(=O)CCC2CCCCC2)cc1 ?
MEKK2mut PB1 HTS: 9.0; Apaf1 inhib: 30.1; PREPL inh: 6.6; UBC13 polyUb: 56.2*; MEKK3 PB1 HTS: 1.0*[inhibitor]; MEKK2wt PB1 HTS: 135.0*; MEKK2wt confirm: 155.0; MEKK2mut confirm: 53.0; MEKK3-MEK5 inh: 107.0; Casp3 counter: -0.4; UBC13 confirm: 38.3

How did CCOC(=O)c1c(-c2ccccc2)oc2ccc(OCC(O)CNCCN(C)C)cc12 (centres undefined) do in these assays?
MEKK2mut PB1 HTS: 31.0*; Apaf1 inhib: 21.0; PREPL inh: -11.0; UBC13 polyUb: 52.9*; MEKK3 PB1 HTS: 100.0; MEKK2wt PB1 HTS: 165.0*; MEKK2wt confirm: 179.0; MEKK2mut confirm: 50.0; MEKK3-MEK5 inh: 108.0; Casp3 counter: -0.2; UBC13 confirm: 55.5*

How did Cc1ccc(CN2CCSc3ccc(C(=O)NC4CCN(Cc5ccccc5)CC4)cc32)cc1 do in these assays?
MEKK2mut PB1 HTS: 46.0; Apaf1 inhib: -3.5; PREPL inh: 32.4; UBC13 polyUb: 62.1*; MEKK3 PB1 HTS: 106.0; MEKK2wt PB1 HTS: 206.0*; MEKK2wt confirm: 240.0*; MEKK2mut confirm: 80.0*; MEKK3-MEK5 inh: 110.0; Casp3 counter: 1.9; UBC13 confirm: inconclusive

Results for COc1ccccc1-c1nc(C#N)c(N2CCCCCC2)o1 ?
MEKK2mut PB1 HTS: 0.0; Apaf1 inhib: 14.2; PREPL inh: 1.7; UBC13 polyUb: -0.3; MEKK3 PB1 HTS: 101.0; MEKK2wt PB1 HTS: 93.0

What do the screens show for `O=C(NCCCN1CCOCC1)c1ccc(Cl)cc1[N+](=O)[O-]`?
MEKK2mut PB1 HTS: -6.0; Apaf1 inhib: -10.9; PREPL inh: 3.7; UBC13 polyUb: -2.7; MEKK3 PB1 HTS: 108.0; MEKK2wt PB1 HTS: 107.0

How did COCCN(C(=O)c1cc(S(=O)(=O)N2CCCCC2)ccc1Cl)c1c(N)n(CC(C)C)c(=O)[nH]c1=O do in these assays?
Apaf1 inhib: -1.6; UBC13 polyUb: 1.3

How did CC(C)Cc1nnc(NC(=O)CCC(=O)N2CC(C)CC(C)C2)s1 (centres undefined) do in these assays?
MEKK2mut PB1 HTS: 2.0; Apaf1 inhib: 11.2; PREPL inh: 5.7; UBC13 polyUb: -1.1; MEKK3 PB1 HTS: 100.0; MEKK2wt PB1 HTS: 105.0

What do the screens show for `O=C(Nc1ccccc1N1CCOCC1)c1ccc2ccccc2c1`?
MEKK2mut PB1 HTS: -6.0; Apaf1 inhib: 16.6; PREPL inh: 3.9; UBC13 polyUb: -2.8; MEKK3 PB1 HTS: 105.0; MEKK2wt PB1 HTS: 101.0
